Results reported in ChEMBL document CHEMBL4513216, “Probing the Open Global Health Chemical Diversity Library for Multistage-Active Starting Points for Next-Generation Antimalarials” (ACS Infect Dis, 2020).

Assay: Toxicity liver stage against HepG2, at 10uM
Type: cell-based
Design: test concentration 10 uM, cell line HepG2-A16-CD81EGFP
Settings: human, HepG2-A16-CD81EGFP cells; read-out: INHIBITION
Outline: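 Uninfected HepG2-A16-CD81EGFP cells, 3 × 10^3 per well, 1536-well, plated on prespotted compound at 10 μM final, parasite-free screening media added to match infected plates; puromycin 10 μM positive, DMSO 0.5% negative; run in parallel with 48 h PbLuc assay at 37 °C, 5% CO2; viability by CellTiter-Glo luminescence, normalized to controls.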

Row | Structure (SMILES) | cytotoxicity at 10 µM [%]
1 | Cc1ccc(-c2c[nH]c([C@@H]3COCCN3Cc3ncc[nH]3)n2)cc1 | 0.835
2 | CN1CCN(S(=O)(=O)c2cccc(F)c2)c2ccccc21 | 38.5
3 | CO[C@@H]1CN(c2ccccc2)S(=O)(=O)[C@@]12CCN(Cc1ccccc1)C2 | 3.51
4 | COc1cccc(OC)c1CN1CC(O)CN(S(C)(=O)=O)CC1=O (stereo not given) | -82.6
5 | COc1ccc(-c2noc(C(N)CCSC)n2)cc1OC (stereo not given) | 11.2
6 | CSCC[C@@H](CO)NC(=O)c1ccc2nc(NS(C)(=O)=O)sc2c1 | 10.7
7 | O=C(CSC1CCCC1)N1CCN(C(=O)C2CC2c2ccccc2)CC1 (stereo not given) | -4.74
8 | CC(C)NC(=O)Nc1nc2c(s1)CN(C(=O)NCc1cccs1)CC2 | 33
9 | COC(=O)N1CCc2ccccc2C1C(=O)NCc1ccccn1 (stereo not given) | -3.01
10 | CC(C)(C)n1ncc2c1NC(=O)CC2c1c(F)cccc1F (stereo not given) | -1.53
11 | CC(=O)N1CC2(CCCN2Cc2ccc(Cl)cc2)Cc2ccccc21 (stereo not given) | 11.9
12 | CS(=O)(=O)N1CC2(CCN(CC3CCCCC3)CC2)Cc2ccccc21 | 6.25
13 | Cc1ccc(CN(C)Cc2ncc(C(C)(C)C)o2)o1 | -6.58
14 | N#CCCCn1cnc2c(F)cc(Br)cc2c1=O | 4.29
15 | CCc1cc(N2CCC(Nc3ccc4nnc(C)n4n3)CC2)ncn1 | 4.69
16 | CCN1CCOC(CNCc2cnc(C(C)(C)C)s2)C1 (stereo not given) | -2.24
17 | CC(C(=O)NCc1ccc2c(c1)OCCO2)n1cncn1 (stereo not given) | -141
18 | CCCC(C#N)NC(=O)c1sccc1CC (stereo not given) | 12.7
19 | Cc1nc(NC(=O)C(C)N(C)Cc2ccc3c(c2)OCO3)sc1C (stereo not given) | 0.787
20 | CC(C)(C)NC(=O)C1CCCCN1Cc1nccn1CC(F)(F)F (stereo not given) | 6.21
21 | CCN(CC)C1CCN(C(=O)Nc2cc(F)c(OC)c(F)c2)C1 (stereo not given) | 4.55
22 | CCN1CCCN(S(=O)(=O)c2cc3ccccc3o2)CC1 | 3.53
23 | CNC(=O)NC(=O)CN1CCN(CC2CC2)c2ccccc21 | 10.4
24 | O=C(CNc1cc(-n2cnnn2)ccc1F)Nc1cc(F)ccc1F | -4.09
25 | COC(=O)C1CCCN1CC(=O)NCc1ccc(OCC(N)=O)cc1 (stereo not given) | 7.45
26 | CCOCCN1CCN(C(C)C(=O)Nc2ccnn2C(C)C)CC1 (stereo not given) | -7.87
27 | CN(C(=O)NCc1nccn1Cc1ccccc1)C1CC1 | -2.22

Row | Structure (SMILES) | cytotoxicity at 10 µM [%]
28 | OC[C@@H](O)CN(CCC(F)(F)F)c1ncc(Cl)cn1 | 12.8
29 | NC(=O)NCC1CCCCN1C(=O)c1ccc(Cl)s1 (stereo not given) | -12.1
30 | Cc1ccccc1S(=O)(=O)NC(=O)C1(c2cccc(Cl)c2)CC1 | 1.97
31 | COc1ccc(N(Cc2ccco2)C(=O)C2CCCO2)cc1F (stereo not given) | -3.51
32 | Cc1cc(C(C)NC(=O)Cn2nc(C)c3ccccc3c2=O)c(C)o1 (stereo not given) | -5.3
33 | Cc1noc(C)c1CN(C)C(C)c1cccs1 (stereo not given) | -3.11
34 | Cc1nc(C)n(Cc2cccc(NC(=O)N(C)CCC(C)O)c2)n1 (stereo not given) | -6.64
35 | Cc1nc(C2CCCN(C(=O)CN3CCCC3=O)C2)sc1C (stereo not given) | -6.96
36 | O=C(C1CCCc2[nH]ncc21)N1CCCCCC1 (stereo not given) | 4.65
37 | Cc1cccc(N2CC[C@H]3CO[C@H](CN(C)Cc4ccco4)[C@H]3C2)n1 | 13.3
38 | COCc1cnc2n1CCN(C(=O)c1cc3cc(Cl)ccc3o1)C2C (stereo not given) | -112
39 | Cc1cc(=O)[nH]c(NCCNC(=O)c2ccccc2N2CCCC2)n1 | 0.998
40 | c1cc(-c2cncnc2)cc(-c2ccn(CC3CCNC3)n2)c1 (stereo not given) | 5.54
41 | Cc1cccnc1CN1CCN(C[C@]2(O)CCCN3CCCC[C@@H]32)CC1 | -0.418
42 | CCOC(=O)C1(Cc2cccc(Cl)c2)CCCN(Cc2ncc[nH]2)C1 (stereo not given) | -5.22
43 | CCOC(=O)CC(C)Nc1nc(C(C)(C)C)nc2c1cnn2C (stereo not given) | 6.51
44 | COc1ccc2[nH]nc(CN3CCN(Cc4cccc(F)c4)CC3)c2c1 | -8.14
45 | O=C(O)c1cn(CC2CCCN(c3nc4ccccc4s3)C2)nn1 (stereo not given) | -12.2
46 | CC(=O)Nc1ccc(CN2CCc3[nH]cnc3C2c2nccn2C)cc1 (stereo not given) | -182
47 | COc1coc(CN2CCCC(CCc3ccccc3C)C2)cc1=O (stereo not given) | -0.931
48 | CC(C)N1CCC(CC(=O)N2CCC(C(O)c3nccn3C)CC2)CC1 (stereo not given) | -0.153
49 | Cc1ccc2[nH]c(=O)cc(C(=O)N[C@@H]3C[C@@H](CO)N(C)C3)c2c1 | 5.43
50 | CN1CCN2C[C@@H](NC(=O)c3nc4ccccc4[nH]3)C[C@H]2C1 | -0.159
51 | OC1(CN2CCCCC2)CCN(c2nccc(C(F)(F)F)n2)C1 (stereo not given) | -7.07
52 | Cc1nc(CCCNC(=O)c2coc(CN3CCOCC3)c2)sc1C | -2.11
53 | COc1cccc(-c2noc(-c3ccc(NCCCN)nc3)n2)c1OC | -1.43
54 | CSc1ccccc1C(=O)N1CCN(C)C2(CCC(=O)N(C)CC2)C1 (stereo not given) | 3.84

Row | Structure (SMILES) | cytotoxicity at 10 µM [%]
55 | CNC(=O)c1sccc1S(=O)(=O)NC | 8.52
56 | O=S1(=O)CCC(n2cc(C3=CCN(CCc4ccccc4)CC3)cn2)C1 (stereo not given) | -2.64
57 | CC(Cn1cccn1)NCc1csc2c1CCCC2 (stereo not given) | -2.86
58 | O=C(C1CC1)N1CCc2c(ncnc2N2CCN3CCCC3C2)C1 (stereo not given) | -13.6
59 | CO[C@H]1CN(C(C)C)C[C@@H]1NC(=O)c1cc(COc2ccccc2)[nH]n1 | -2.43
60 | CCc1nnc(CN(C)C(=O)C2CC(=O)N(C3CC3)C2)o1 (stereo not given) | 2.28
61 | COC(=O)C(C)NCc1ccc2[nH]c(C)c(C)c2c1 (stereo not given) | 2.4
62 | CCCc1cc(C(=O)N(C)Cc2cccc3ncccc23)n(C)n1 | -0.758
63 | Cn1ccnc1-c1ccccc1C(=O)N1CCc2c(nc(N)[nH]c2=O)C1 | -5.3
64 | C[C@@H]1CN(C(=O)c2ccc(C#N)nc2)C[C@@]1(O)C1CC1 | -28.8
65 | Cc1nc(CN2CCCC(NCc3c(C)nc4sccn34)C2)no1 (stereo not given) | 6.21
66 | CC(C(=O)NCCCN1CCCCCC1=O)n1cncn1 (stereo not given) | -20.9
67 | O=C(NCCn1ccnc1)c1cccc(F)c1 | -10
68 | Cc1cc(CN2CCCC2Cn2cncn2)no1 (stereo not given) | -10
69 | O[C@@H]1CN(Cc2ccc(F)c(F)c2)CC[C@H]1NCc1ccccn1 | 3.85
70 | CN(C)CCOCC1CN(C(=O)N2CCCC2)Cc2ccnn2C1 (stereo not given) | 4.55
71 | CNC(=O)[C@H]1C[C@@H]2CN(S(=O)(=O)c3ccc(OC)cc3)C[C@@H]2N1C | -3.9
72 | Cc1nc(N2CCCC2)nc2c1CCN(Cc1nccn1C)CC2 | -130
73 | CCN1CCC(c2nc3ccc(NC4CCC4)cn3n2)CC1 | -121
74 | COCC1CC2(CCN(c3cccc(C)n3)CC2)CN1c1ncccn1 (stereo not given) | -108
75 | c1ccc(CN2CC[C@H]3[C@H]2CCN3c2ncccn2)nc1 | 1.24
76 | Cn1ccc(CN2CCC3(CC2)CC(Nc2cnccn2)CO3)n1 (stereo not given) | -2.66
77 | Cc1ccc(CN2C[C@@H]3CN(c4ncc(F)cn4)C[C@@H]3C2)cc1 | 1.86
78 | Cc1ccc(N2CC[C@H]3O[C@H](C(=O)N4CCCCO4)CC[C@H]32)nn1 | 10.1
79 | CCC1=N[C@@]2(CC[C@@H]3CN(Cc4ccccc4C)C[C@@H]32)C(=O)N1C | -107
80 | Fc1ccc(CNCC2OCCc3cn(CC4CC4)nc32)cc1 (stereo not given) | 0.925
